Here are results for 13 molecules from BindingDB's records for doi:10.1021/acs.jmedchem.7b00861 (Leiden University, 2017).

Test [1] addresses T1, Cannabinoid receptor 1 (Homo sapiens, UniProt P21554). In words: Displacement of [3H]CP55940 from recombinant human CB1 receptor expressed in beta-galactosidase expressing CHOK1 cell membranes after 60 mins by scintillation spectrometry.
Test [2] has as its target T1, Cannabinoid receptor 1. Description: Antagonist activity at recombinant human CB1 receptor expressed in HEK293 cell membranes assessed as inhibition of CP55940-induced [35S]GTPgammaS binding preincubated for 1 hr followed by CP55940 addition and subsequent incubation with [35S]GTPgammaS measured after 30 mins by scintillation spectrometry. In a few lines: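 Antagonism was measured by [35S]GTPγS binding at 30 °C on membranes of HEK-293 cells stably expressing recombinant human CB1.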

“And” between values parts separate entries of the source, which are not always exact repeats. Equal entries are not always repeated.

T1 sequence (P21554 whole entry): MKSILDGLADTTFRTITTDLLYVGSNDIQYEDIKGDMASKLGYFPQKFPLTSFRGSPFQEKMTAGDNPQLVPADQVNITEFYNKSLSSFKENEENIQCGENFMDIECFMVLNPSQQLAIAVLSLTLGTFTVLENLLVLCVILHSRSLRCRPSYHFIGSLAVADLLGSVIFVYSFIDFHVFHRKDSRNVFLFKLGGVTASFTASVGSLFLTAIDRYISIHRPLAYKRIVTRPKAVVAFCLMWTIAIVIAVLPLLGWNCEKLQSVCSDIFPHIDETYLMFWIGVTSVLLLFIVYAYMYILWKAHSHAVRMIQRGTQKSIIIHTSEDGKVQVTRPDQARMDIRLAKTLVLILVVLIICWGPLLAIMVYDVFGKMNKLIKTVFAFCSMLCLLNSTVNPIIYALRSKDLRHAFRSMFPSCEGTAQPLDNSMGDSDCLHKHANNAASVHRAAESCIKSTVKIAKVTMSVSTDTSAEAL

Turning to `Cc1c(C(=O)NN2CCCCC2)nc(-c2ccc(Cl)cc2Cl)n1-c1ccc(OS(=O)(=O)CCC(C)(C)C)cc1`, on Cannabinoid receptor 1 [1], the Ki was 0.501 nM. The IC50 on Cannabinoid receptor 1 [2] stood at 2 nM.
As for `Cc1c(C(=O)NN2CCCCC2)nc(-c2ccc(Cl)cc2Cl)n1-c1ccc(OS(=O)(=O)CCCC(F)(F)F)cc1`, the Ki on Cannabinoid receptor 1 [1] was found to be 0.1 nM.
Consider `Cc1c(C(=O)N[C@@H]2CCCC[C@@H]2O)nc(-c2ccc(Cl)cc2Cl)n1-c1ccc(OS(=O)(=O)CCC(F)(F)F)cc1`, for which, at Cannabinoid receptor 1 [2], the IC50 was 1.58 nM.
As for `Cc1c(C(=O)NN2CCCCC2)nc(-c2ccc(Cl)cc2Cl)n1-c1ccc(OS(=O)(=O)CCC(F)(F)F)cc1`, on Cannabinoid receptor 1 [1], the Ki is 0.126 nM.
With `Cc1c(C(=O)Nc2ccc(C(F)(F)F)cn2)nc(-c2ccc(Cl)cc2Cl)n1-c1ccc(OS(=O)(=O)CCC(F)(F)F)cc1`, the Ki on Cannabinoid receptor 1 [1] turned out to be 0.126 nM.
For `Cc1c(C(=O)N[C@@H]2CCCC[C@@H]2N(C)C)nc(-c2ccc(Cl)cc2Cl)n1-c1ccc(OS(=O)(=O)CCC(F)(F)F)cc1`, the Ki on Cannabinoid receptor 1 [1] was determined as 2.5 nM. The IC50 on Cannabinoid receptor 1 [2] is 79 nM and 83 nM.
Take `Cc1c(C(=O)NN2CCCCC2)nc(-c2ccc(Cl)cc2Cl)n1-c1ccc(OCCC(F)(F)F)cc1`: the Ki on Cannabinoid receptor 1 [1] stood at 0.794 nM. Moreover, on Cannabinoid receptor 1 [2], the IC50 was found to be 5.01 nM.
For `Cc1c(C(=O)N[C@H]2CCCC[C@H]2N)nc(-c2ccc(Cl)cc2Cl)n1-c1ccc(OS(=O)(=O)CCC(F)(F)F)cc1`, the Ki on Cannabinoid receptor 1 [1] came out at 0.316 nM. Further, at Cannabinoid receptor 1 [2], the IC50 amounted to 6.3 nM.
With `Cc1c(C(=O)N[C@H]2CCC[C@H](O)C2)nc(-c2ccc(Cl)cc2Cl)n1-c1ccc(OS(=O)(=O)CCC(F)(F)F)cc1`, the IC50 at Cannabinoid receptor 1 [2] came to 1.26 nM.
Consider `Cc1c(C(=O)N[C@@H]2CCCC[C@H]2O)nc(-c2ccc(Cl)cc2Cl)n1-c1ccc(OS(=O)(=O)CCC(F)(F)F)cc1`, for which the inhibition constant (Ki) on Cannabinoid receptor 1 [1] was 0.2 nM.
For the molecule `Cc1c(C(=O)Nc2ccc(F)nc2)nc(-c2ccc(Cl)cc2Cl)n1-c1ccc(OS(=O)(=O)CCC(F)(F)F)cc1`, on Cannabinoid receptor 1 [1], the Ki is 0.1 nM.
Turning to `Cc1c(C(=O)NN2CCCCC2)nc(-c2ccc(Cl)cc2Cl)n1-c1ccc(OCCCC(F)(F)F)cc1`, the Ki on Cannabinoid receptor 1 [1] is 0.2 nM.
As to `CCCCS(=O)(=O)Oc1ccc(-n2c(-c3ccc(Cl)cc3Cl)nc(C(=O)NN3CCCCC3)c2C)cc1`, the Ki on Cannabinoid receptor 1 [1] stood at 0.126 nM.
